Experiments:
Format in all cases: functional
[1] = Cytotoxicity against human ovarian cancer cells; details: Cancer cell lines
Summary of the method: (§1)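 Subpanel values are mean GI50 over the panel's strains of each tumour type: breast 5, colon 6, lung 6 or 7, ovarian 5, stomach 6. […] Cells were grown in RPMI 1640 with 5% FBS at 37 °C under 5% CO2.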

[2] = Cytotoxicity against human stomach cancer cells; details: Cancer cell lines; summary of the method: as §1
MKN-28 = assay: Cytotoxicity against human MKN28 cells
Summary of the method: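 Each line was grown in RPMI 1640 with 5% FBS and penicillin ([…]) at 37 °C under 5% CO2. Cells were plated, attached overnight, and exposed to drug for 48 h. Sulforhodamine B staining was read at 525 nm, with control, test and time-zero absorbances. % growth = 100×(T−T0)/(C−T0), or […] T<T0. GI50 is the concentration giving 50% growth.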

[3] = Cytotoxicity against human breast cancer cells; details: Cancer cell lines; summary of the method: as §1
[4] = Cytotoxicity against human CNS cancer cells; details: Cancer cell lines
[5] = Cytotoxicity against human lung cancer cells; details: Cancer cell lines; summary of the method: as §1
[6] = Cytotoxicity against human colon cancer cells; details: Cancer cell lines; summary of the method: as §1

SMILES	GI50 [1] [nM]	GI50 [2] [nM]	GI50 (MKN-28) [nM]	GI50 [3] [nM]	GI50 [4] [nM]	GI50 [5] [nM]	GI50 [6] [nM]
CCCCc1c2[n+](cc3c(OC)c(OC)ccc13)CCc1cc3c(cc1-2)OCO3	5250	3900	< 2690	6310	3710	1780	2510
CCCCCCc1c2[n+](cc3c(OC)c(OC)ccc13)CCc1cc3c(cc1-2)OCO3	1170	760	830	760	1200	490	720
COc1cc(Br)c2cc3[n+](c(-c4ccccc4)c2c1OC)CCc1cc2c(cc1-3)OCO2	2450	1910	< 2690	1000	2000	2190	1550
CCCCc1c2c(OC)c(OC)cc(Br)c2cc2[n+]1CCc1cc3c(cc1-2)OCO3	1380	1290	< 2690	520	1910	1540	1110
CCCCCCc1c2c(OC)c(OC)cc(Br)c2cc2[n+]1CCc1cc3c(cc1-2)OCO3	480	340	410	310	410	410	440
CCCCCCc1c2[n+](cc3c(OC)c(OC)ccc13)CCc1cc(OC)c(OC)cc1-2 [13-HEXYLPALMATINE]	2880	3470	< 2690	1050	2950	2140	1820
COc1cccc2c1C(=O)c1c(O)c3c(c(O)c1C2=O)C[C@@](O)(C(=O)CO)C[C@@H]3O[C@H]1C[C@H](N)[C@H](O)[C@H](C)O1 [DOXORUBICIN]	4350	5820	–	1820	–	400	2550
CO[C@@]12[C@H](COC(N)=O)C3=C(C(=O)C(C)=C(N)C3=O)N1C[C@@H]1N[C@@H]12 [MITOMYCIN]	120	100	–	34	–	23	180

— ChEMBL document CHEMBL1137805, “In vitro cytotoxicity of the protoberberine-type alkaloids” (2001)
